The text below walks through data of ChEMBL document CHEMBL4665800, “Biased Agonism at Nociceptin/Orphanin FQ Receptors: A Structure Activity Study on N/OFQ(1-13)-NH” (J Med Chem, 2020).

Activity calls are given as the source filed them. The rule behind the calls is not given here. Starred links: 1 amine or outer side, 2 acyl side, 3 side chain; linkers in the order of their positions; H or OH if unused. Positions of bridges follow the written chain, without caps; N, C: chain ends. Non-standard residues stand in square brackets, D forms with d. Residues, ends and D or L forms follow the SMILES beside them. Chains are numbered I, II in the order given. *: point of attachment. X1 = CCCCCCCCCCCCCCCC(=O)NCCCN1C(=O)CC(*)C1=O; X3 = N[C@@H](Cc1ccccc1)CN(CC(=O)[*:2])[*:1]; X2 = O=C1CC([*:1])C(=O)N1CCCC(=O)[*:2]

Common to all, as to format: cell-based
Test [1] deals with T1, Mu-type opioid receptor (Homo sapiens, UniProt P35372). In words: Agonist activity at MOP (unknown origin) expressed in SH-SY5Y cell membranes co-expressing Gbeta1-RGFP protein assessed as induction of G protein activation incubated for 15 mins by BRET assay. (In general: Bioluminescence resonance energy transfer reports proximity on the nanometre scale.)
Test [2] has as its target T1, Mu-type opioid receptor. The test can be described thus: Agonist activity at MOP (unknown origin) expressed in SH-SY5Y cell membranes co-expressing beta-arrestin2-RGFP protein assessed as induction of beta-arrestin2 activation incubated for 15 mins by BRET assay.
Test [3] has as its target T2, Delta-type opioid receptor (Homo sapiens, UniProt P41143). The test can be described thus: Agonist activity at DOP (unknown origin) expressed in SH-SY5Y cell membranes co-expressing Gbeta1-RGFP protein assessed as induction of G protein activation incubated for 15 mins by BRET assay. The gist of the method:
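Membranes (3 μg protein) from SH-SY5Y cells stably co-expressing delta-RLuc and Gβ1-RGFP, in DPBS. Ligands in PBS–BSA 0.01%, coelenterazine 5 μM final, room temperature. BRET ratio (RGFP 510 nm/RLuc 460 nm CPS minus vehicle) read 15 min after agonist. Efficacy relative to deltorphin A run on every plate; CR versus deltorphin A EC50. Five experiments in duplicate.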

In test [4] the target is T2, Delta-type opioid receptor. In words: Agonist activity at DOP (unknown origin) expressed in SH-SY5Y cell membranes co-expressing beta-arrestin2-RGFP protein assessed as induction of beta-arrestin2 activation incubated for 15 mins by BRET assay. The gist of the method:
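Whole SH-SY5Y cells stably co-expressing delta-RLuc and β-arrestin 2-RGFP, plated 24 h earlier (100,000 cells/well), in PBS with MgCl2 0.5 mM and CaCl2 0.9 mM. Coelenterazine 5 μM final added 15 min before reading. BRET ratio read 15 min after agonist at room temperature. Efficacy and CR relative to deltorphin A. Five experiments in duplicate.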

In test [5] the target is T2, Delta-type opioid receptor. In words: Bias factor, selectivity for agonist activity at DOP (unknown origin) expressed in SH-SY5Y cell membranes co-expressing beta-arrestin2-RGFP protein assessed as induction of beta-arrestin2 activation to agonist activity at […] cell membranes co-expressing Gbeta1-RGFP protein assessed as induction of G protein activation. Conditions: […]. The method in brief: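 Concentration–response curves from delta G protein (membrane) and β-arrestin 2 (whole cell) BRET assays fitted to the Black–Leff operational model. Bias factor = Δlog(τ/KA) G protein minus Δlog(τ/KA) β-arrestin 2, with deltorphin A as the unbiased reference. Mean of at least five experiments, with 95% confidence limits.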

In test [6] the target is T3, Nociceptin receptor (Homo sapiens, UniProt P41146). The test can be described thus: Agonist activity at NOP (unknown origin) expressed in HEK293 cell membranes co-expressing Gbeta1-RGFP protein assessed as induction of G protein activation incubated for 15 mins by BRET assay. The gist of the method: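 Membranes (3 μg protein) from HEK293 cells stably co-expressing NOP-RLuc and Gβ1-RGFP, in DPBS. Coelenterazine 5 μM final; ligands in PBS–BSA 0.01%. BRET ratio (RGFP 510 nm / RLuc 460 nm) read 15 min after agonist, room temperature. Values are vehicle-subtracted stimulated BRET ratio. Mean of five experiments in duplicate.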

The target in test [7] is T3, Nociceptin receptor. In words: Agonist activity at NOP (unknown origin) […] assessed as induction of beta-arrestin2 activation incubated for 15 mins by BRET assay.
Test [8] deals with T3, Nociceptin receptor. In words: Antagonist activity at NOP (unknown origin) expressed in HEK293 cell membranes co-expressing Gbeta1-RGFP protein assessed as reduction in N/OFQ(1-13)-NH2-induced induction of G protein activation pre-incubated for 15 mins before stimulation with N/OFQ(1-13)-NH2 for 15 mins by BRET assay. Conditions: read-out: pA2 (converted).
Test [9] has as its target T3, Nociceptin receptor. In words: Antagonist activity at NOP (unknown origin) expressed in HEK293 cell membranes co-expressing beta-arrestin2-RGFP protein assessed as reduction in N/OFQ(1-13)-NH2-induced induction of beta-arrestin2 activation pre-incubated for 15 mins before stimulation with N/OFQ(1-13)-NH2 for 15 mins by BRET assay. Particulars: read-out: pA2 (converted).

The target of test [10] is T3, Nociceptin receptor. In words: Bias factor, selectivity for agonist activity at NOP (unknown origin) expressed in HEK293 cell membranes co-expressing beta-arrestin2-RGFP protein assessed as induction of beta-arrestin2 activation to agonist activity at NOP (unknown origin) expressed in HEK293 cell membranes co-expressing Gbeta1-RGFP protein assessed as induction of G protein activation. The method in brief:
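Concentration–response curves in the NOP G protein and β-arrestin 2 BRET assays were fitted to the Black–Leff operational model. Mean of at least five experiments with 95% confidence limits.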

T2 sequence (P41143 whole entry): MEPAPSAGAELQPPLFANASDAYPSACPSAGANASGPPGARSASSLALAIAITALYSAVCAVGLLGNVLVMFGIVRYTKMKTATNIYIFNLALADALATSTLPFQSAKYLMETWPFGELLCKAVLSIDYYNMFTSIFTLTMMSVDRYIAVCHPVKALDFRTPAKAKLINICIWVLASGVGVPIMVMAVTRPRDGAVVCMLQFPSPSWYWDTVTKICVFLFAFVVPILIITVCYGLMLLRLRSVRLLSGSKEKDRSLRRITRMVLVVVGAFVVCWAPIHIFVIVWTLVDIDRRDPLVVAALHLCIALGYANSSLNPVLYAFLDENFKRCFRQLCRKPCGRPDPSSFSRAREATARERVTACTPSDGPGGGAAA
T3 sequence (P41146 whole entry): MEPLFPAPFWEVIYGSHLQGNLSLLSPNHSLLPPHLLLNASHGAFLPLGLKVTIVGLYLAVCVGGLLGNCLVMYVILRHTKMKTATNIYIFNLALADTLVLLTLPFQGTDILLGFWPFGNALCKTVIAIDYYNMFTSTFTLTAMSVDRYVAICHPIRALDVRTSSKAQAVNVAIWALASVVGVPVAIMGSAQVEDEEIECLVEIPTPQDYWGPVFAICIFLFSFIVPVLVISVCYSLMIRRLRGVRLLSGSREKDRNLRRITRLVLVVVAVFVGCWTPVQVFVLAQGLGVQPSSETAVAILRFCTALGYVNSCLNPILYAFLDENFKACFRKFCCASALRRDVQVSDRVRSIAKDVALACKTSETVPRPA
T1 sequence (P35372 whole entry): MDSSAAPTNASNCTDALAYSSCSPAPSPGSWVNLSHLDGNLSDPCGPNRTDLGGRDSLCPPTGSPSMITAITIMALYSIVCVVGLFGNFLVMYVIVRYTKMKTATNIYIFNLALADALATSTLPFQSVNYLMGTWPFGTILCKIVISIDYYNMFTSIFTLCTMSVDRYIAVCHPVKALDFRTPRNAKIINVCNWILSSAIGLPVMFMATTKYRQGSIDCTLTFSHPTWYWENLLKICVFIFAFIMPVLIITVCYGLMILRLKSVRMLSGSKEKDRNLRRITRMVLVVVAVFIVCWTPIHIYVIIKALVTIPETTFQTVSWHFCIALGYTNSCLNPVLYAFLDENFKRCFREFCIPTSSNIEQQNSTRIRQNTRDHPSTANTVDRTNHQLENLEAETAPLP

In general, EC50 refers to the concentration that produces a half-maximal response. As for `CCCCCCCCCCCCCCCC(=O)NCCCN1C(=O)CC(SC[C@H](NC(=O)[C@H](CO)NC(=O)[C@@H]2CCCN2C(=O)[C@H](Cc2ccc(O)cc2)NC(=O)CNC(=O)[C@H](Cc2ccccc2)NC(=O)[C@@H](C)NC(=O)[C@@H](N)Cc2ccc(O)cc2)C(N)=O)C1=O` (stereo partly specified), the EC50 in test [1] was 1.45 nM; in test [2], 11 nM; in [3] it was 58.9 nM; in [4], 617 nM.
On to `CCCCCCCCCCCCCCCC(=O)NCCCN1C(=O)CC(SC[C@H](NC(=O)[C@H](CC(C)C)NC(=O)[C@H](Cc2ccccc2)NC(=O)CNC(=O)CNC(=O)[C@@H](N)Cc2ccc(O)cc2)C(N)=O)C1=O` (stereo partly specified) (H-YGGFLC(X1)-NH2), for which the EC50 in [1] was 4.07 nM; in [2], 229 nM; in test [3], 8.13 nM; in [4], 132 nM. In addition, the Selectivity ratio in [5] was 1.7.
With `CSCC[C@H](NC(=O)[C@H](CC(C)C)NC(=O)[C@H](Cc1c[nH]cn1)NC(=O)[C@H](Cc1ccccc1)NC(=O)[C@@H](CCSC)NC(=O)[C@@H](N)Cc1ccc(O)cc1)C(=O)N[C@@H](CC(=O)O)C(=O)O` (H-Y[dM]FHLMD-OH), the EC50 in test [3] was 26.3 nM; in [4] it was 14.8 nM. In addition, the Selectivity ratio in test [5] is 0.
Consider `CCCCCCCCCCCCCCCC(=O)NCCCN1C(=O)CC(SC[C@H](NC(=O)[C@H](CC(=O)O)NC(=O)[C@H](CCSC)NC(=O)[C@H](CC(C)C)NC(=O)[C@H](Cc2c[nH]cn2)NC(=O)[C@H](Cc2ccccc2)NC(=O)[C@@H](CCSC)NC(=O)[C@@H](N)Cc2ccc(O)cc2)C(N)=O)C1=O` (stereo partly specified) (H-Y[dM]FHLMDC(X1)-NH2), for which the 50% effective concentration (EC50) in test [1] is 51.3 nM; in [2], 38 nM; in test [3], 2.04 nM; in [4] it was 22.4 nM. In test [5], the Selectivity ratio came out at 1.06.
Turning to `C[C@H](NC(=O)CNC(=O)[C@@H](NC(=O)[C@H](Cc1ccccc1)NC(=O)CNC(=O)CNC[C@@H](N)Cc1ccccc1)[C@@H](C)O)C(=O)N[C@@H](CCCN=C(N)N)C(=O)N[C@@H](CCCCN)C(=O)N[C@@H](CO)C(=O)N[C@@H](C)C(=O)N[C@@H](CCCN=C(N)N)C(=O)N[C@@H](CCCCN)C(N)=O` (H-[X3]GFTGARKSARK-NH2), the EC50 in test [6] is 8.91 nM. Also, in [7] (HEK293), the pEC50 result was “inactive”. Besides, the Kb is 5.89 nM in test [8] and 14.8 nM in test [9].
With `C[C@H](NC(=O)CNC(=O)[C@@H](NC(=O)[C@H](Cc1ccccc1)NC(=O)CNC(=O)CNC(=O)[C@@H](N)Cc1ccccc1)[C@@H](C)O)C(=O)N[C@@H](CCCNC(=N)N)C(=O)N[C@@H](CCCCN)C(=O)N[C@@H](CO)C(=O)N[C@@H](C)C(=O)N[C@@H](CCCNC(=N)N)C(=O)N[C@@H](CCCCN)C(=O)N[C@@H](CSC1CC(=O)N(CCCC(=O)NCC(=O)N[C@@H](CCCCN)C(=O)NCC(=O)N[C@@H](CCCCN)C(=O)NCC(=O)N[C@@H](CCCCN)C(=O)NCC(=O)N[C@@H](CCCCN)C(=O)NCC(=O)N[C@@H](CCCCN)C(=O)NCC(=O)N[C@@H](CCCCN)C(N)=O)C1=O)C(N)=O` (stereo partly specified) (I: H-FGGFTGARKSARKC-NH2 / II: GKGKGKGKGKGK-NH2; linker I:14-II:N via X2), the EC50 was 1.1 nM in test [6] and 14.5 nM in [7]. Further, the Selectivity Index in test [10] came to 1.11.
In the same order, the values of H-FGAFTGARKSARK-NH2 are 13.2 nM, 28.8 nM and -0.21.
For H-FGGFAGARKSARK-NH2, in that order: 75.9 nM, 741 nM and 0.4.
In the case of H-FGGFTAARKSARK-NH2, the EC50 is 21.9 nM in [6] and 79.4 nM in test [7]. Besides, the Selectivity Index in test [10] was determined as 0.04.
Consider H-FGGFVGARKSARK-NH2, for which the figures for the EC50 in test [6] and in [7] were 11.5 nM and 41.7 nM, respectively. Moreover, in [10], the Selectivity Index is 0.09.
